Measured values from different studies.
Lines come from different studies, so protocols differ.
Target: Serine/threonine-protein kinase Nek7 (NEK7, Homo sapiens, UniProt Q8TDX7)

Structure (SMILES) | read-out | technique | concentration | remaining binding
C[C@@H](c1ccc(-n2cnc3c(N)ncnc32)cc1)N1CCc2nn(C)c(Cc3ccccc3)c2C1=O | binding | competition with immobilised ligand | 0.1 µM | 94%
C[C@H]1CCN(c2nccc(-c3cnn4ncccc34)n2)C1 | binding | – | 1 µM | 100%
Cc1cnc(Nc2ccc(C(=O)N3CCC(N4CCCC4)CC3)cc2)nc1-c1cc2ccccc2s1 | binding | competition with immobilised ligand | 1 µM | 0.7%
O=C(Nc1cccnn1)N1CCC(=Cc2cccc(Oc3ccc(C(F)(F)F)cn3)c2)CC1 | cell-free assay | competition with immobilised ligand | 1 µM | 100%
Nc1ncc2c(n1)-c1c([nH]c3ccc(C#CC4CC4)cc13)CCCC2 | binding | competition with immobilised ligand | 1 µM | 88%
CC(=O)C1=C(C)N(c2cccc(C(F)(F)F)c2)C(=O)N[C@@H]1c1ccc(C#N)nc1 | cell-free assay | competition with immobilised ligand | 1 µM | 100%
Cc1cnn2ncc(-c3ccnc(N(C)C)n3)c2c1 | binding | – | 1 µM | 100%
O=C(Nc1cnc(Oc2ccc(F)cc2)nc1)N1CCc2ncccc2[C@@H]1c1ccc(F)cc1 | cell-free assay | competition with immobilised ligand | 1 µM | 84%
CC1CCCN1c1nccc(-c2cnn3ncccc23)n1 (centres unmarked) | binding | – | 1 µM | 100%
COc1ccc2c(c1)O[C@@H](c1ccc(OC)c(OC)c1)C[C@H]2NC(=O)C1(c2ccc3c(c2)OC(F)(F)O3)CC1 | cell-free assay | competition with immobilised ligand | 1 µM | 100%
O=C(c1ccc(Nc2ncc(Cl)c(-c3ccc(Cl)s3)n2)cc1)N1CCC(N2CCCC2)CC1 | binding | competition with immobilised ligand | 1 µM | 1.4%
O=C(N1CCS(=O)(=O)CC1)N1C[C@H](c2ccc(OC(F)(F)F)cc2)C[C@H](c2nc(C3CC3)no2)C1 | cell-free assay | competition with immobilised ligand | 1 µM | 100%
FC(F)(F)Oc1cccc(-c2cnc3ccc(-c4ccncc4)nn23)c1 | cell-free assay | competition with immobilised ligand | 5 µM | 91%
CC(=O)Nc1c(C(C)=O)c(=O)n(C)c2nc(-c3ccc(Cl)cc3Cl)c(-c3ccc(Cl)cc3)cc12 | cell-free assay | competition with immobilised ligand | 1 µM | 100%
CN(C)c1ncc(F)c(-c2cnn3ncccc23)n1 | binding | – | 1 µM | 95%
C=CC(=O)N1CCC(C(=O)NCC(=O)N2CCN(c3nc(-c4cnc(N)nc4C(F)F)nc(N4CCOCC4)n3)CC2)CC1 | binding | competition with immobilised ligand | 1 µM | 100%
CNC(=O)[C@@H]1CC[C@@H](n2c(-c3ccc4cnccc4c3)nc3ccc(C(=O)NCc4cccc(C(N)=O)c4)cc32)C1 | binding | competition with immobilised ligand | 1 µM | 92%
F[C@@H]1CCN(c2nccc(-c3cnn4ncccc34)n2)C1 | binding | – | 1 µM | 100%
O=C(NCC1CCOCC1)c1n[nH]cc1NC(=O)c1c(F)cccc1F | binding | competition with immobilised ligand | 1 µM | 93%
N[C@@H]1CCN(c2nccc(-c3cnn4ncccc34)n2)C1 | binding | – | 1 µM | 100%
O=C(c1ccc(Nc2ncc(Cl)c(-c3cc4ccccc4s3)n2)cc1)N1CCC(N2CCCC2)CC1 | binding | competition with immobilised ligand | 1 µM | 4.5%
Cc1nc(C2CCN(C(=O)c3ccc(OC(F)(F)F)cc3N)CC2)c2ncc(N3CCN(C)CC3)cc2n1 | cell-free assay | competition with immobilised ligand | 1 µM | 100%
CN(c1nccc(-c2cnn3ncccc23)n1)C1CC1 | binding | – | 1 µM | 100%
